Screening results as filed in PubChem BioAssay.
Rows were chosen to be rich in hits. Some 1.8% of all compounds tested hit in one or more screens of this group.
Scp-1 inhibitor: Scp-1 (human) phosphatase inhibition | Recombinant Scp1, phosphopeptide, malachite green phosphate absorbance | Q9GZU7 | AID 493091 | actives 0.88% (n = 340,000) | inhibition, % at 20 µM;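 active = inhibition above about 50% at 20 µM, limit read from the data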
Target sequence (Q9GZU7 76-261 limits assumed): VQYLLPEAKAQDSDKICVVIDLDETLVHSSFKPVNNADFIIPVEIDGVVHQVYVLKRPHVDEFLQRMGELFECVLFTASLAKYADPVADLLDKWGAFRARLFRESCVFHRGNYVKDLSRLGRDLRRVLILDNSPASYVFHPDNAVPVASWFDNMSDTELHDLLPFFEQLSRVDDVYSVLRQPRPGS
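Incubation: 45 min enzyme reaction at room temperature / System: truncated SCP-1 phosphatase (76-261aa) / Reagent: Phospho 17-mer peptide substrate / Buffer or medium: Acidic Tris acetate buffer with magnesium and detergent / Signal: absorbance at 630 nm / Doses: one concentration, 20 µM, with 1.0% DMSO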
DNMT1 block: DNMT1 (human) enzyme inhibition; DNMT1 molecular beacon, Hinp1I cleavage, fluorescence; inhibition (reported as % activation of signal), % at 10 µM; actives 0.83% (n = 360,000); AID 588458; in the data active = inhibition above about 50%
HKDC1 inh: HKDC1 (human) hexokinase inhibition | AID 493160 | recombinant HKDC1, G6PDH/diaphorase resazurin coupled fluorescence | inhibition, % at 20 µM | Q2TB90 | actives 0.16% (n = 340,000);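 active = inhibition above about 35% when tested at 20 µM, limit read from the data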
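Incubation: 90 min at room temperature in dark / Material: recombinant HKDC1 (HK5) hexokinase enzyme, produced in-house / Quantity: enzyme 5 µg/mL final / Compound: one dose of 20 µM, 1% DMSO / Reagent: glucose and ATP substrates / Buffer or medium: Tris pH 8.0 buffer with MgCl2, Tween-20, BSA, BME / Technique: resorufin fluorescence at 613 nm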
LMPTP block: LMPTP (human) inhibition. P24666. recombinant LMPTP-A, OMFP fluorogenic substrate, fluorescence intensity. inhibition, % at 20 µM. actives 0.22% (n = 360,000). AID 651560;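 active = compounds that cut the enzyme signal by at least half of the control window in the single-dose screen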
Target sequence (P24666 whole entry, looked up): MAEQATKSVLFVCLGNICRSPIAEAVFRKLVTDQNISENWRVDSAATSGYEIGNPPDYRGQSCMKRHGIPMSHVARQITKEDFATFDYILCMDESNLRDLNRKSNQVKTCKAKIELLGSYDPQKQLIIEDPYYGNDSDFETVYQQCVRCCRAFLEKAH
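Assay system: LMPTP-A enzyme. Input: 0.625 nM LMPTP-A final. Probe or stimulus: 400 µM OMFP. Compound dosing: single 20 µM dose. Schedule: 50 min dark incubation at room temperature. Detection: fluorescence intensity of OMFP turnover product. Read-out: percent inhibition versus substrate-only and uninhibited controls. Benchmarks: no-enzyme low control, uninhibited high control.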
SUMO1 PPI mod: SUMO1-SIM interaction modulation; actives 0.33% (n = 360,000); inhibition, % at 20 µM; SUMO1 binding to a labelled peptide, TR-FRET, 1 h; in the data active = inhibition above about 37%
Target sequence (P63165 whole entry, looked up): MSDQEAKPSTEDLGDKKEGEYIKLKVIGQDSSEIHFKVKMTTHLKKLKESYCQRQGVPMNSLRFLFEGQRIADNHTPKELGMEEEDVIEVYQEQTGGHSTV
STEP inh: blocks human striatal-enriched tyrosine phosphatase. P54829. AID 588621. actives 0.25% (n = 360,000). recombinant STEP, OMFP fluorogenic substrate, fluorescence. inhibition, % at 20 µM;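 active = inhibition at 20 µM, scaled per plate between control wells, above about 37%, limit read from the data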
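System: STEP phosphatase, cell-free reaction; Buffer or medium: Bis-Tris pH 6.0 buffer with DTT, detergent; Incubation: 20 min at room temperature, dark; Measured by: fluorescence, 480/540 nm.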
Scp-1 conf: Scp-1 (human) inhibition, single-dose confirmed | shares compounds with Scp-1 inhibitor | actives 61% (n = 2,500) | recombinant SCP-1 catalytic domain, phosphate release, malachite green absorbance | AID 540281 | inhibition, % at 20 µM
Scp-1 MG ctr: counter-screen for Scp-1 inhibitors: colorimetric interference. shares compounds with Scp-1 inhibitor. Colorimetric interference counterscreen, malachite green absorbance 630 nm. apparent inhibition (interference), % at 20 µM. 2,500 tested, under 10 active;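 also: compounds added after enzyme reaction finished so only phosphate colour detection is probed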
Scp1 DSF: binds human Scp-1, shifting its melting temperature; shares compounds with Scp-1 inhibitor; Recombinant SCP1, Sypro Orange thermal shift Tm; thermal shift relative to vanadate control, % at 40 µM; actives 25% (n = 1,500); AID 540329;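 active = substances whose mean melting-temperature shift, as a percentage of the reference inhibitor's shift, reaches about 5.3%, limit read from the data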
DNMT1 interf DR: counter-screen for DNMT1 inhibitors: spectral interference, dose response; shares compounds with DNMT1 block; molecular beacon fluorescence; IC50, µM; 200 tested, under 10 active; AID 602382; call rule not given here
DNMT1 confirm: confirmation of human DNMT1 inhibitors; shares compounds with DNMT1 block; DNMT1 molecular beacon HinP1I cleavage, fluorescence; inhibition, % at 10 µM; actives 8% (n = 2,300); AID 602385;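 active = average inhibition of at least 30% in the single-concentration confirmation test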
DNMT1 interf: counter-screen for DNMT1 inhibitors: spectral interference. shares compounds with DNMT1 block. DNMT1 molecular beacon spectral interference counterscreen, fluorescence 485/520. activation (fluorescence interference), % at 10 µM. actives 1% (n = 2,300). AID 602387;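 active = activation of at least 30% at 10 µM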;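 also: DNMT1 catalytic domain with a HinP1I cleavage step and a FAM/dabcyl DNA beacon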
Large screens that a line does not name were inactive (follow-up assays come after a bar, where shown).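 The calls were made as follows, unless noted: active = inhibition of at least 30% at 20 µM; inactive = the rest.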

CC(C)N1CCC1(C)C(=O)Nc1cccc(C#N)c1 (centres undefined)	none (no result: Scp-1 inhibitor, HKDC1 inh)
COc1ccc(NC(=O)NC2(C(=O)N3CCN4CCCC4C3)CCCCC2)cc1 (centres undefined)	none
N#Cc1c(/N=C/c2ccc(-c3ccccc3C(=O)O)o2)sc2c1CCCC2	Scp-1 inhibitor 57.4, DNMT1 block 51.7 | Scp-1 conf 43.4 | Scp-1 MG ctr inactive | Scp1 DSF 8.0 | DNMT1 confirm inactive | DNMT1 interf inactive
CCOCc1nnc(NC(=O)c2ccco2)s1	none
CCOC(=O)C1=C(O)/C(=C\c2ccc(CNC(=O)C(=O)Nc3ccccc3)o2)N=C1C	Scp-1 inhibitor 97, DNMT1 block 101 | Scp-1 conf 62 | Scp-1 MG ctr inactive | Scp1 DSF 6.2 | DNMT1 confirm inactive | DNMT1 interf inactive
O=C(c1coc(=O)c(Br)c1)N1CCOCC1	Scp-1 inhibitor 68.4, DNMT1 block 73.5 | Scp-1 conf 59.6 | Scp-1 MG ctr inactive | Scp1 DSF inactive | DNMT1 confirm inactive | DNMT1 interf inactive
CN(Cc1ccccc1)C(=O)c1ccc(Cc2cn(C)c3ccccc23)nc1	none (no result: Scp-1 inhibitor, HKDC1 inh)
COc1ccccc1NC(=O)COC(=O)c1cc2c(s1)CCC2	Scp-1 inhibitor 66, DNMT1 block 94 | Scp-1 conf 73 | Scp-1 MG ctr inactive | Scp1 DSF inactive | DNMT1 confirm inactive | DNMT1 interf inactive
O=C(Nc1sc2c(c1C(=O)O)CCC2)c1ccccc1	Scp-1 inhibitor 58, DNMT1 block 82 | Scp-1 conf 54 | Scp-1 MG ctr inactive | Scp1 DSF 6.6 | DNMT1 confirm inactive | DNMT1 interf inactive
O=C(O)c1ccc(-c2cccc([N+](=O)[O-])c2)o1	none
COc1cc(NC(=O)COC(=O)c2ccc(S(=O)(=O)N3CC(C)CC(C)C3)cc2)c(C)cc1[N+](=O)[O-] (centres undefined)	Scp-1 inhibitor 66.9, DNMT1 block 55.8 | Scp-1 conf 34.8 | Scp-1 MG ctr inactive | Scp1 DSF inactive | DNMT1 confirm inactive | DNMT1 interf inactive
COc1cc(Cc2ccc(N)c(OC)c2)ccc1N	none
Cc1cccc(NC(=O)CNC(=O)c2cccc(-n3cccc3)c2)c1C	Scp-1 inhibitor 73, DNMT1 block 87 | Scp-1 conf 75 | Scp-1 MG ctr inactive | Scp1 DSF inactive | DNMT1 confirm inactive | DNMT1 interf inactive
CCN1/C(=C\c2ccc3cc(C)ccc3[n+]2CC)Sc2cc(C)c(C)cc21	none
CC(CNc1ccccc1O)C(=O)O (centres undefined)	Scp-1 inhibitor 73.1, DNMT1 block 63.6 | Scp-1 conf 43.4 | Scp-1 MG ctr inactive | Scp1 DSF inactive | DNMT1 confirm inactive | DNMT1 interf inactive
CC1(C(=O)NS(=O)(=O)c2ccc(C#N)cc2)CCN1C(=O)c1cccc2ccccc12 (centres undefined)	none (no result: Scp-1 inhibitor, HKDC1 inh)
